Experimental data published in ChEMBL document CHEMBL1667846, “Optimization of a novel class of benzimidazole-based farnesoid X receptor (FXR) agonists to improve physicochemical and ADME properties” (Bioorg Med Chem Lett, 2011).
Converted amounts (≈) assume the structure as drawn.

Tests used:
[1] = Solubility of the compound in 0.05 M phosphate buffer at pH 6.5; assay type: physicochemical
[2] = Lipophilicity log D of the compound at pH 7.4; assay type: physicochemical; details: buffer
In short: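 Lipophilicity measured as log D at pH 7.4.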

[3] = AUC in C57BL/6 mouse at 4 mg/kg, iv or 10 mg/kg, po; assay type: ADME, organism-based; details: plasma
In short: (§1)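 Male C57BL/6 mice (4 mg/kg iv, 10 mg/kg po) and male Wistar rats (2 mg/kg iv, 5 mg/kg po), single doses. Oral vehicle was 7.5% gelatin in 0.62% aqueous NaCl. Intravenous vehicle was 30% N-methylpyrrolidinone in aqueous 100 mM TRIS buffer pH 8.5. Reported parameters were Cl, Cmax/dose, Vss, AUC/dose, t1/2 and oral bioavailability F.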

[4] = Volume of distribution at steady state in Wistar rat at 2 mg/kg, iv or 5 mg/kg, po; assay type: ADME, organism-based; details: in vivo, read-out: Vdss; in short: as §1
[5] = Oral bioavailability in Wistar rat at 2 mg/kg, iv or 5 mg/kg, po; assay type: ADME, organism-based; details: in vivo; in short: as §1
[6] = Cmax in Wistar rat at 2 mg/kg, iv or 5 mg/kg, po; assay type: ADME, organism-based; details: in vivo; in short: as §1
[7] = Oral bioavailability in C57BL/6 mouse at 4 mg/kg, iv or 10 mg/kg, po; assay type: ADME, organism-based; details: in vivo; in short: as §1
[8] = Cmax in C57BL/6 mouse at 4 mg/kg, iv or 10 mg/kg, po; assay type: ADME, organism-based; details: in vivo; in short: as §1
[9] = AUC in Wistar rat at 2 mg/kg, iv or 5 mg/kg, po; assay type: ADME, organism-based; details: plasma; in short: as §1
[10] = Volume of distribution at steady state in C57BL/6 mouse at 4 mg/kg, iv; assay type: ADME, organism-based; design: dose 4 mg/kg, route intravenous; details: in vivo, read-out: Vdss; in short: as §1

SMILES | solubility [1] | logD [2] | other results
COc1ccc(-c2nc3cc(F)c(F)cc3n2[C@H](C(=O)N[C@H]2CC[C@H](C(=O)O)CC2)C2CCCCC2)c(OC)n1 | 465 µg/mL (≈ 835 µM) | 1.91 | –
O=C(Nc1ccc(OC2(C(=O)O)CC2)cc1F)[C@H](C1CCCCC1)n1c(-c2ccc(Cl)cc2)nc2cc(F)c(F)cc21 | 280 µg/mL (≈ 468 µM) | 2.32 | –
O=C(O)c1ccc(NC(=O)[C@H](C2CCCCC2)n2c(-c3ccc(Cl)cc3)nc3cc(F)c(F)cc32)cc1 | 88 µg/mL (≈ 168 µM) | 3.06 | –
O=C(Nc1ccc(-c2nnn[nH]2)cc1F)[C@H](C1CCCCC1)n1c(-c2ccc(Cl)cc2)nc2cc(F)c(F)cc21 | 490 µg/mL (≈ 866 µM) | 2.96 | –
O=C(O)c1ccc(NC(=O)[C@H](C2CCCCC2)n2c(-c3ccc(Cl)cc3)nc3ccccc32)c(C(F)(F)F)c1 | 175 µg/mL (≈ 315 µM) | 2.34 | –

Continued, in another order:

solubility [1] | logD [2] | SMILES | other results
< 1 µg/mL | > 4 | O=C(NC1CCCCC1)[C@H](C1CCCCC1)n1c(-c2ccc(Cl)cc2)nc2cc(F)c(F)cc21 | –
395 µg/mL (≈ 745 µM) | 2.49 | O=C(N[C@H]1CC[C@H](C(=O)O)CC1)[C@H](C1CCCCC1)n1c(-c2ccc(Cl)cc2)nc2cc(F)c(F)cc21 | –
32 µg/mL (≈ 59.5 µM) | 2.83 | Cc1cc(C(=O)O)ccc1NC(=O)[C@H](C1CCCCC1)n1c(-c2ccc(Cl)cc2)nc2cc(F)c(F)cc21 | –
17 µg/mL (≈ 33.9 µM) | > 4 | O=C(N[C@H]1CC[C@H](O)CC1)[C@H](C1CCCCC1)n1c(-c2ccc(Cl)cc2)nc2cc(F)c(F)cc21 | –
51 µg/mL (≈ 91.3 µM) | 2.98 | O=C(O)c1ccc(NC(=O)[C@H](C2CCCCC2)n2c(-c3ccc(Cl)cc3)nc3cc(F)c(F)cc32)c(Cl)c1 | –
115 µg/mL (≈ 212 µM) | 2.66 | O=C(O)c1ccc(NC(=O)[C@H](C2CCCCC2)n2c(-c3ccc(Cl)cc3)nc3cc(F)c(F)cc32)c(F)c1 | AUC [3]: 5430 ng·h/mL; Vd [4]: 0.62 L/kg; bioavailability [5]: 59%; Cmax/dose [6]: 270 ng/mL; bioavailability [7]: 33%; Cmax/dose [8]: 205 ng/mL; AUC [9]: 3030 ng·h/mL; Vd [10]: 1.24 L/kg
< 1 µg/mL | > 4 | O=C(NC1CCCCC1)[C@H](C1CCCCC1)n1c(-c2ccc(Cl)cc2)nc2cc(F)c(Cl)cc21 | –
